Experimental findings from ChEMBL document CHEMBL3392987, “Novel synthetic coumarins that targets NF-κB in Hepatocellular carcinoma” (Bioorg Med Chem Lett, 2015) are described below.

Series [1] relates to HepG2. In words: Cytotoxicity against human HepG2 cells after 24 to 72 hrs by MTT assay. It counts as functional, cell-based. The method, boiled down:
(§1)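 HepG2 cells plated in triplicate and treated with a range of compound concentrations. MTT assay run after 24, 48 and 72 h. Data given as mean ± SD of triplicates, with p <0.05 flagged.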

Series [2] has as its system HepG2. As to the kind of experiment: Antiinvasive activity in CXCL12-induced human HepG2 cells at 50 uM after 8 hrs by matrigel invasion assay.
A short description of series [3]: Cytotoxicity against human LO2 cells at 50 uM after 72 hrs by MTT assay. Type of series: cell-based. The following applies: l02, 72 h. Background: Tetrazolium assays rely on reduction of a dye to a coloured formazan, in cell work by metabolically active cells.
The target in series [4] is T1, Nuclear factor NF-kappa-B complex (Homo sapiens) (UniProt Q00653+P19838+Q04206). In words: Inhibition of NF-kappaB in human HepG2 cell extract assessed as reduction in C-Myc expression at 50 uM after 12 to 48 hrs by Western blotting. Type of series: cell-based. The method, boiled down:
(§2)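 HepG2 cells treated with 50 µM compound over a time course. Whole-cell extract (30 µg protein) resolved on 10% SDS–PAGE; membrane cut by molecular weight and probed for cyclin D1, Bcl-2, survivin or C-Myc. Blots stripped and reprobed for β-actin as loading control. Representative of two independent experiments.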
(A western blot detects proteins with antibodies after separation by electrophoresis.)

The subject of series [5] is HepG2. In words: Antiinvasive activity in CXCL12-induced human HepG2 cells at 50 uM after 8 hrs by in vitro migration assay.
Series [6] concerns the target T1, Nuclear factor NF-kappa-B complex (Homo sapiens). As to the kind of experiment: Inhibition of NF-kappaB in human HepG2 cell extract assessed as reduction in cyclin D1 expression at 50 uM after 12 to 48 hrs by Western blotting. It counts as cell-based. The method, boiled down: as §2
The subject of series [7] is PLC-PRF-5. As to the kind of experiment: Cytotoxicity against human PLC/PRF/5 cells by MTT assay. Type of series: functional, cell-based.
Series [8] has as its system HepG2. In words: Induction of apoptosis in human HepG2 cells assessed as PARP cleavage after 12 to 48 hrs by MTT assay. Type of series: functional, cell-based. As to conditions: in the assay text read “by Western blotting” for “by MTT assay”. The method, boiled down:
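HepG2 cells treated with compound over a time course. Whole-cell extract (30 µg protein) resolved on 10% SDS–PAGE; membrane cut by molecular weight, probed for PARP, then probed for β-actin on the same blots as loading control.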

For series [9], the target named is T1, Nuclear factor NF-kappa-B complex (Homo sapiens). In words: Inhibition of NF-kappaB in human HepG2 cell extract assessed as reduction in Bcl-2 expression at 50 uM after 12 to 48 hrs by Western blotting. Type of series: cell-based. The method, boiled down: as §2
For series [10] the target is unchanged. As to the kind of experiment: Inhibition of NF-kappaB in human HepG2 cell extract assessed as reduction in MMP12 expression at indicated concentrations by Western blotting.
Series [11] shares this target. In words: Inhibition of NF-kappaB in human HepG2 cell extract assessed as reduction in survivin expression at 50 uM after 12 to 48 hrs by Western blotting. It counts as cell-based. The method, boiled down: as §2
Series [12] deals with HepG2. In words: Cytotoxicity against human HepG2 cells at 5 to 15 uM by MTT assay. It counts as functional, cell-based. As to conditions: TDE = time-dependent effect. The method, boiled down: as §1
Series [13] relates to Huh-7. In words: Cytotoxicity against human HuH7 cells by MTT assay. It counts as functional, cell-based.
Series [14] has as its target T1, Nuclear factor NF-kappa-B complex (Homo sapiens). As to the kind of experiment: Inhibition of NF-kappaB DNA binding activity in human HepG2 cell nuclear extract at 50 uM by ELISA-based DNA binding assay. It counts as protein-complex assay. The following applies: TDE = time-dependent effect. The method, boiled down:
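HepG2 cells treated with 50 µM compound over a time course, then nuclear extracts prepared. Extract protein (5 µg) tested in an ELISA-based TransAM NF-κB DNA-binding kit. Representative of two independent experiments.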
A general note: An ELISA detects its analyte on a solid surface through an enzyme-linked reagent.

pIC50: −log10 of the molar value. Calls of active or inactive are those of the source. The calls are words filed in the database; no cut-off is given here.

T1 sequence (P19838 whole entry, looked up): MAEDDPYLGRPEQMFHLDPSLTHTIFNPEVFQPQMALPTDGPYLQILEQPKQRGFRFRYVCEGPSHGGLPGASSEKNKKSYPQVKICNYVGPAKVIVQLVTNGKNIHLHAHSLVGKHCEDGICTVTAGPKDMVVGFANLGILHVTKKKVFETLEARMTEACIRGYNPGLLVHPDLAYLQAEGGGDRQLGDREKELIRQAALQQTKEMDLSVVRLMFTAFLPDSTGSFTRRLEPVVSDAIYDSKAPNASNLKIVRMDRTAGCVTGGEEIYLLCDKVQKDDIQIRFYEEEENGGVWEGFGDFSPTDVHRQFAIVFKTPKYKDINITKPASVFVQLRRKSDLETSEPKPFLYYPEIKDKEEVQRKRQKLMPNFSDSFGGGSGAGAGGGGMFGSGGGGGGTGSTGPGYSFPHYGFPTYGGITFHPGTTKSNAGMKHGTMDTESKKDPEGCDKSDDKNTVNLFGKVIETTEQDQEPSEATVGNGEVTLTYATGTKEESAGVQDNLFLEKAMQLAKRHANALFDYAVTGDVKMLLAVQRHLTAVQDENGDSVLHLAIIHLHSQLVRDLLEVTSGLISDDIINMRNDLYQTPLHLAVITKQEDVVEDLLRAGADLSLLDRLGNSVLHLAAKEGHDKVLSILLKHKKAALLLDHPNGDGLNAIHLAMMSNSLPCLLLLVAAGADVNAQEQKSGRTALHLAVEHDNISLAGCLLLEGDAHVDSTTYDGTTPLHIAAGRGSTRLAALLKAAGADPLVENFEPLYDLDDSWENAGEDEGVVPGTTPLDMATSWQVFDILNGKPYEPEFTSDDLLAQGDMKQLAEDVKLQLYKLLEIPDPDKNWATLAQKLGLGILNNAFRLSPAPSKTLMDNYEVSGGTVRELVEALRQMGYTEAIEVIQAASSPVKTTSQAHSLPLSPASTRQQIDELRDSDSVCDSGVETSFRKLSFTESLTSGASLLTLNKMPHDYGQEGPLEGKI
T1 sequence (Q00653 whole entry, looked up): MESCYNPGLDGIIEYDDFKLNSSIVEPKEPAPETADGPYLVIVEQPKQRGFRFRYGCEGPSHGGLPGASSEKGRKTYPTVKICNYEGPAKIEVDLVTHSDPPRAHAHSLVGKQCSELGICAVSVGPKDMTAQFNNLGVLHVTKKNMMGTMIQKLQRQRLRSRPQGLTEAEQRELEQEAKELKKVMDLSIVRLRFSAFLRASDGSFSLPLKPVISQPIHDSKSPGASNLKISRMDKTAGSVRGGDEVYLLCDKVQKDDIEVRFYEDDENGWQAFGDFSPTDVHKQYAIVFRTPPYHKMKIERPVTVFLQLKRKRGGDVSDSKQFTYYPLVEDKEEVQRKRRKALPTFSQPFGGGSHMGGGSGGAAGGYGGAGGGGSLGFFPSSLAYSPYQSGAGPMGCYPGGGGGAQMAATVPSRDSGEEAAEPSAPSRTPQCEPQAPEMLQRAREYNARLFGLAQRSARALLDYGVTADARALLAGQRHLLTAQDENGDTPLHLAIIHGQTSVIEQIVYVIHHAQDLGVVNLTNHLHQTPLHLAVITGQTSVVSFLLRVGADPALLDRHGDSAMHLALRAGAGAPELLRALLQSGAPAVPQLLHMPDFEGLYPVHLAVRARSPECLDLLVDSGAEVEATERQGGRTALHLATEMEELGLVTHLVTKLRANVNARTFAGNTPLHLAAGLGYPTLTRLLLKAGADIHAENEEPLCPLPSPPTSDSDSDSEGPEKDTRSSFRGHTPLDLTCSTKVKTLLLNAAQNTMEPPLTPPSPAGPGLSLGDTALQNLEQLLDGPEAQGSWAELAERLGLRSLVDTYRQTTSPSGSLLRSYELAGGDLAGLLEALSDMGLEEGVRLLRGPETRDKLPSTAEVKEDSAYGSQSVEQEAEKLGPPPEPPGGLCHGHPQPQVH
T1 sequence (Q04206 whole entry, looked up): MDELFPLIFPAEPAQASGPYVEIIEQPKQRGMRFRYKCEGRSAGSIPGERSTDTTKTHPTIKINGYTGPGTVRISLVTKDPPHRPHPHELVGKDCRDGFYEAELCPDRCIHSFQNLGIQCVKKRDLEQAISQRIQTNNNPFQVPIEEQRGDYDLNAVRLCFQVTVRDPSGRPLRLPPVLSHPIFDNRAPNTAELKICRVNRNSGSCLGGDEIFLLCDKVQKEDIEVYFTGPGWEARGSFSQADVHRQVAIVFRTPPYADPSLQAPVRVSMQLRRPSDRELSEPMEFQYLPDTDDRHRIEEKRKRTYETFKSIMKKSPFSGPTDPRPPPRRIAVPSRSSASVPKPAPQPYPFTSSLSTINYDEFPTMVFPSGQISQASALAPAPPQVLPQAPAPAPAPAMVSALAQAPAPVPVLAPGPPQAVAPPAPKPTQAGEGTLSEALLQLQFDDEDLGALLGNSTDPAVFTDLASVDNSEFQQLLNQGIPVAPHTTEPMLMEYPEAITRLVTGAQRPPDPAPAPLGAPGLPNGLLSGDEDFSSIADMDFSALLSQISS

Regarding `COc1ccc2oc(=O)cc(CSC(=S)N3CCCC3)c2c1`, the pIC50 in series [1] was 4.27.

Take `O=c1cc(CSC(=S)N2CCCC2)c2ccc(Cl)cc2o1`: the negative-log IC50 (pIC50) in series [1] was 4.22. This pIC50 and that of the compound before are within 0.2 log units of each other.

`Cc1cc(C)c2c(CSC(=S)N(C)C)cc(=O)oc2c1` had a pIC50 in series [1] of 4.20. The pIC50 values of the last two compounds are within 0.2 log units of each other.

With `CCOC(=O)Nc1ccc2c(CSC(=S)N3CCCC3)cc(=O)oc2c1`, the outcome in [2], in series [4], in [5], in [6], in [8] and in [9] was Active. Besides, the result in series [10] and in series [11] was Active. The Activity entry in series [3] is “Non-toxic”; in series [1], “Dose-dependent effect”; in series [7] it was “Dose-dependent effect”; in series [12], “tde”; in series [13], “Dose-dependent effect”; in [14], “tde”. The compound also showed a pIC50 in [1] of 4.83.

In turn, `CCOC(=O)Nc1ccc2c(CSC(=S)N(C)C)cc(=O)oc2c1` had a pIC50 in [1] of 4.18.

In series [1], `O=c1cc(CSC(=S)N2CCCC2)c2ccc(F)cc2o1` showed a pIC50 of 4.20.

Consider `O=c1cc(CSC(=S)N2CCCC2)c2ccc3ccccc3c2o1`, for which, in [1], the negative logarithm of the IC50 (pIC50) was 4.21. The pIC50 values of the last two compounds are within 0.2 log units of each other.

Take `COC(=O)Nc1ccc2c(CSC(=S)N(C)C)cc(=O)oc2c1`: in series [1], the pIC50 was 4.21.

As for `O=c1cc(CSC(=S)N2CCCC2)c2cc(F)ccc2o1`, the pIC50 in series [1] was 4.18.

`CN(C)C(=S)SCc1cc(=O)oc2c1ccc1ccccc12` gave a pIC50 in [1] of 4.19.

`COc1ccc2oc(=O)cc(CSC(=S)N(C)C)c2c1` showed a pIC50 in series [1] of 4.22.

In series [1], `COc1ccc2c(CSC(=S)N3CCCC3)cc(=O)oc2c1` had a pIC50 of 4.21.

In series [1], `CN(C)C(=S)SCc1cc(=O)oc2ccc(F)cc12` gave a pIC50 of 4.23.

`Cc1ccc2oc(=O)cc(CSC(=S)N(C)C)c2c1`: in series [1], the pIC50 was 4.18. The pIC50 values of the last two compounds are within 0.2 log units of each other.

A word on the pIC50: it is −log10 of the IC50, conventionally taken in molar units.
